Measured values published in ChEMBL document CHEMBL4261561, “Thiosemicarbazone-based selective proliferation inactivators inhibit gastric cancer cell growth, invasion, and migration” (Medchemcomm, 2017).
Calls of active or inactive are those of the source. The rule behind the calls is not given here.

How the values were obtained:
MCF7 = assay: Antiproliferative activity against human MCF7 cells after 72 hrs by MTT assay; type: functional, cell-based; conditions: MCF7, 72 h
Summary of the method: (§1)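 Exponentially growing cells were seeded at about 3×10^3 per well and left 24 h, then given fresh medium with a range of compound concentrations for 72 h. MTT solution (5 mg/mL) was added for another 4 h. Medium was removed, formazan was dissolved in DMSO, and absorbance was read at 570 nm. IC50 was derived statistically.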

MGC-803 [1] = assay: Antiproliferative activity against human MGC803 cells after 72 hrs by MTT assay; type: functional, cell-based; conditions: MGC-803, 72 h; summary of the method: as §1
SMMC-7721 = assay: Antiproliferative activity against human SMMC7721 cells after 72 hrs by MTT assay; type: functional, cell-based; conditions: SMMC-7721, 72 h; summary of the method: as §1
MGC-803 [2] = assay: Induction of apoptosis in human MGC803 cells assessed as late apoptotic cells at 0.5 uM after 48 hrs by Annexin-V/propidium iodide staining based flow cytometric analysis (reference value: 0.3%); type: functional
MGC-803 [3] = assay: Cell cycle arrest in human MGC803 cells assessed as accumulation at G1 phase at 0.25 uM after 48 hrs by propidium iodide staining-based flow cytometric method (reference value: 60.55%); type: functional
MGC-803 [4] = assay: Cell cycle arrest in human MGC803 cells assessed as accumulation at G2 phase at 0.1 uM after 48 hrs by propidium iodide staining-based flow cytometric method (reference value: 10.60%); type: functional
MGC-803 [5] = assay: Induction of apoptosis in human MGC803 cells assessed as late apoptotic cells at 0.25 uM after 48 hrs by Annexin-V/propidium iodide staining based flow cytometric analysis (reference value: 0.3%); type: functional
MGC-803 [6] = assay: Anticlonogenic activity against human MGC803 cells at 0.1 to 0.5 uM after 7 to 14 days by crystal violet staining based assay; type: functional, cell-based
Summary of the method: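 MGC-803 cells were seeded at about 1×10^3 per well and left 24 h, then grown 14 days in fresh medium with varied compound concentrations. Cells were PBS-washed, fixed in 4% paraformaldehyde for 30 min, and stained with 1% crystal violet for 30 min at 37°C before colonies were washed clear.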

MGC-803 [7] = assay: Cell cycle arrest in human MGC803 cells assessed as accumulation at S phase at 0.25 uM after 48 hrs by propidium iodide staining-based flow cytometric method (reference value: 28.84%); type: functional
MGC-803 [8] = assay: Cell cycle arrest in human MGC803 cells assessed as accumulation at S phase at 0.1 uM after 48 hrs by propidium iodide staining-based flow cytometric method (reference value: 28.84%); type: functional
MGC-803 [9] = assay: Induction of apoptosis in human MGC803 cells assessed as necrotic cells at 0.1 uM after 48 hrs by Annexin-V/propidium iodide staining based flow cytometric analysis (reference value: 0.1%); type: functional
MGC-803 [10] = assay: Induction of apoptosis in human MGC803 cells after 48 hrs by Annexin-V/propidium iodide staining based flow cytometric analysis; type: functional, cell-based
MGC-803 [11] = assay: Up-regulation of E-cadherin protein expression in human MGC803 cells up to 0.5 uM after 48 hrs by Western blot analysis; type: functional, cell-based
Summary of the method: (§2)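 Treated MGC-803 cells were lysed on ice for 30 min in NP-40/SDS/deoxycholate/PMSF buffer. Equal protein was separated by SDS-PAGE and transferred to 0.22 µm nitrocellulose. Membranes were blocked 2 h in 5% nonfat milk/PBS, probed with primary antibody at 4°C overnight, then incubated with secondary antibody for 2 h.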

MGC-803 [12] = assay: Cell cycle arrest in human MGC803 cells assessed as accumulation at G1 phase at 0.1 uM after 48 hrs by propidium iodide staining-based flow cytometric method (reference value: 60.55%); type: functional
MGC-803 [13] = assay: Cell cycle arrest in human MGC803 cells assessed as accumulation at G2 phase at 0.5 uM after 48 hrs by propidium iodide staining-based flow cytometric method (reference value: 10.60%); type: functional
MGC-803 [14] = assay: Antiproliferative activity against human MGC803 cells after 48 hrs by MTT assay; type: functional, cell-based; conditions: MGC-803, 48 h
MGC-803 [15] = assay: Induction of apoptosis in human MGC803 cells assessed as early apoptotic cells at 0.1 uM after 48 hrs by Annexin-V/propidium iodide staining based flow cytometric analysis (reference value: 3.4%); type: functional
MGC-803 [16] = assay: Induction of apoptosis in human MGC803 cells assessed as formation of apoptotic bodies up to 0.5 uM after 48 hrs by Hoechst 33258 staining based fluorescence microscopic method; type: functional, cell-based
Summary of the method: (§3)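 About 2×10^5 MGC-803 cells per well were treated after attachment with increasing compound concentrations for 48 h. They were fixed and stained with 20 µg/mL Hoechst-33258 for 30 min in the dark, then PBS-washed three times and viewed by fluorescence microscopy under UV excitation. Apoptotic cells were scored by nuclear condensation and fragmentation.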

GES1 = assay: Cytotoxicity against human GES-1 cells after 72 hrs by MTT assay; type: cell-based; conditions: GES1, 72 h; summary of the method: as §1
MGC-803 [17] = assay: Down regulation of N-cadherin protein expression in human MGC803 cells up to 0.5 uM after 48 hrs by Western blot analysis; type: functional, cell-based; summary of the method: as §2
MGC-803 [18] = assay: Cell cycle arrest in human MGC803 cells assessed as accumulation at S phase at 0.5 uM after 48 hrs by propidium iodide staining-based flow cytometric method (reference value: 28.84%); type: functional
MGC-803 [19] = assay: Induction of apoptosis in human MGC803 cells assessed as early apoptotic cells at 0.25 uM after 48 hrs by Annexin-V/propidium iodide staining based flow cytometric analysis (reference value: 3.4%); type: functional
MGC-803 [20] = assay: Potency index, ratio of 3-AP IC50 to test compound IC50 for human MGC803 cells after 72 hrs by MTT assay; type: functional
MGC-803 [21] = assay: Induction of apoptosis in human MGC803 cells assessed as early apoptotic cells at 0.5 uM after 48 hrs by Annexin-V/propidium iodide staining based flow cytometric analysis (reference value: 3.4%); type: functional
MGC-803 [22] = assay: Induction of apoptosis in human MGC803 cells assessed as late apoptotic cells at 0.1 uM after 48 hrs by Annexin-V/propidium iodide staining based flow cytometric analysis (reference value: 0.3%); type: functional
MGC-803 [23] = assay: Induction of apoptosis in human MGC803 cells assessed as up-regulation of Bax expression after 48 hrs by Western blot analysis; type: functional, cell-based; summary of the method: as §2
MGC-803 [24] = assay: Anti-invasive activity against human MGC803 cells after 48 hrs by Hoechst 33258 staining based matrigel coated transwell assay; type: functional, cell-based
Summary of the method: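 This was an invasion variant of the transwell assay, with the upper chamber precoated with Matrigel. MGC-803 cells in 1% FBS medium with varied compound concentrations were placed above 20% FBS medium. After 48 h, cells were methanol-fixed, stained with 20 µg/mL Hoechst-33258 for 30 min in the dark, and imaged.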

MGC-803 [25] = assay: Cell cycle arrest in human MGC803 cells assessed as accumulation at S phase after 48 hrs by propidium iodide staining-based flow cytometric method; type: functional
MGC-803 [26] = assay: Antiproliferative activity against human MGC803 cells after 24 hrs by MTT assay; type: functional, cell-based; conditions: MGC-803, 24 h
MGC-803 [27] = assay: Antimigratory activity against human MGC803 cells after 48 hrs by wound healing assay; type: functional, cell-based
Summary of the method: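 Confluent monolayers were scratched with a sterile pipette tip and PBS-washed. Cells were then cultured in medium containing only 1% FBS with varied compound concentrations for 48 h. Wounds were photographed under an inverted microscope at 0 h and 48 h.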

MGC-803 [28] = assay: Induction of apoptosis in human MGC803 cells assessed as viable cells at 0.25 uM after 48 hrs by Annexin-V/propidium iodide staining based flow cytometric analysis (reference value: 96.1%); type: functional; conditions: MGC-803, 48 h, read-out: Activity
MGC-803 [29] = assay: Induction of apoptosis in human MGC803 cells assessed as cell rounding up to 0.5 uM after 48 hrs by Hoechst 33258 staining based fluorescence microscopic method; type: functional; summary of the method: as §3
MGC-803 [30] = assay: Antimigratory activity against human MGC803 cells after 48 hrs by Hoechst 33258 staining based transwell assay; type: functional, cell-based
Summary of the method: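 This was a transwell migration set-up. MGC-803 cells in medium with 1% FBS and varied compound concentrations went into the upper chamber, with 20% FBS medium below. After 48 h, chambers were PBS-washed and migrated cells were methanol-fixed. They were stained with 20 µg/mL Hoechst-33258 for 30 min in the dark and imaged on a high-content system.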

MGC-803 [31] = assay: Induction of apoptosis in human MGC803 cells assessed as down regulation of Bcl-2 expression after 48 hrs by Western blot analysis; type: functional, cell-based; summary of the method: as §2
MGC-803 [32] = assay: Induction of apoptosis in human MGC803 cells assessed as viable cells at 0.1 uM after 48 hrs by Annexin-V/propidium iodide staining based flow cytometric analysis (reference value: 96.1%); type: functional; conditions: MGC-803, 48 h, read-out: Activity
MGC-803 [33] = assay: Cell cycle arrest in human MGC803 cells assessed as accumulation at G1 phase at 0.5 uM after 48 hrs by propidium iodide staining-based flow cytometric method (reference value: 60.55%); type: functional
MGC-803 [34] = assay: Induction of apoptosis in human MGC803 cells assessed as chromatin shrinkage up to 0.5 uM after 48 hrs by Hoechst 33258 staining based fluorescence microscopic method; type: functional, cell-based; summary of the method: as §3
MGC-803 [35] = assay: Induction of apoptosis in human MGC803 cells assessed as necrotic cells at 0.25 uM after 48 hrs by Annexin-V/propidium iodide staining based flow cytometric analysis (reference value: 0.1%); type: functional
MGC-803 [36] = assay: Cell cycle arrest in human MGC803 cells assessed as accumulation at G2 phase at 0.25 uM after 48 hrs by propidium iodide staining-based flow cytometric method (reference value: 10.60%); type: functional
MGC-803 [37] = assay: Induction of apoptosis in human MGC803 cells assessed as viable cells at 0.5 uM after 48 hrs by Annexin-V/propidium iodide staining based flow cytometric analysis (reference value: 96.1%); type: functional; conditions: MGC-803, 48 h, read-out: Activity
MGC-803 [38] = assay: Induction of apoptosis in human MGC803 cells assessed as necrotic cells at 0.5 uM after 48 hrs by Annexin-V/propidium iodide staining based flow cytometric analysis (reference value: 0.1%); type: functional

## Oc1ccccc1/C=N/NC(=S)N1CCOCC1
MCF7
  IC50: > 64 µM
MGC-803 [1]
  IC50: 29.2 µM
SMMC-7721
  IC50: 37.3 µM

## C/C(=N\NC(=S)N1CCOCC1)c1ccccc1O
MCF7
  IC50: 49.2 µM
MGC-803 [1]
  IC50: 11.2 µM
SMMC-7721
  IC50: > 64 µM

## Oc1ccccc1/C=N/NC(=S)Nc1ccccc1
MCF7
  IC50: 12.4 µM
MGC-803 [1]
  IC50: 2.42 µM
SMMC-7721
  IC50: 34.1 µM

## C/C(=N\NC(=S)Nc1ccccc1)c1cc(Cl)ccc1O
MCF7
  IC50: 9.99 µM
MGC-803 [2]
  Activity: 2.3%
MGC-803 [3]
  Activity: 53.93%
MGC-803 [4]
  Activity: 9.73%
MGC-803 [5]
  Activity: 1.3%
MGC-803 [6]
  Activity: Active
MGC-803 [7]
  Activity: 46.07%
MGC-803 [8]
  Activity: 32.82%
MGC-803 [9]
  Activity: 0.1%
MGC-803 [10]
  Activity: Dose-dependent effect
MGC-803 [11]
  Activity: Active
MGC-803 [12]
  Activity: 57.45%
MGC-803 [13]
  Activity: 0%
MGC-803 [14]
  IC50: 9.22 µM
MGC-803 [15]
  Activity: 10.5%
MGC-803 [16]
  Activity: Active
GES1
  IC50: 27.9 µM
MGC-803 [17]
  Activity: Active
MGC-803 [18]
  Activity: 51.85%
MGC-803 [19]
  Activity: 15.1%
MGC-803 [20]
  Ratio IC50: 10
MGC-803 [21]
  Activity: 30%
MGC-803 [22]
  Activity: 0.4%
MGC-803 [23]
  Activity: Dose-dependent effect
MGC-803 [24]
  Activity: Dose-dependent effect
MGC-803 [25]
  Activity: Dose-dependent effect
MGC-803 [26]
  IC50: > 64 µM
MGC-803 [27]
  Activity: Dose-dependent effect
MGC-803 [1]
  IC50: 0.93 µM
MGC-803 [28]
  viability at 0.25 µM: 83.5%
MGC-803 [29]
  Activity: Active
MGC-803 [30]
  Activity: Dose-dependent effect
MGC-803 [31]
  Activity: Dose-dependent effect
MGC-803 [32]
  viability at 0.1 µM: 89%
MGC-803 [33]
  Activity: 48.15%
MGC-803 [34]
  Activity: Active
MGC-803 [35]
  Activity: 0.2%
MGC-803 [36]
  Activity: 0%
SMMC-7721
  IC50: 19.2 µM
MGC-803 [37]
  viability at 0.5 µM: 67.4%
MGC-803 [38]
  Activity: 0.3%

## COc1cc(/C=N/NC(=S)N2CCOCC2)cc(OC)c1OC
MCF7
  IC50: > 64 µM
MGC-803 [1]
  IC50: > 64 µM
SMMC-7721
  IC50: > 64 µM

## C/C(=N\NC(=S)N1CCOCC1)c1ccccc1
MCF7
  IC50: 44.6 µM
MGC-803 [1]
  IC50: 32.6 µM
SMMC-7721
  IC50: > 64 µM

## Oc1ccc2ccccc2c1/C=N/NC(=S)N1CCOCC1
MCF7
  IC50: > 64 µM
MGC-803 [1]
  IC50: > 64 µM
SMMC-7721
  IC50: 44.9 µM

## C/C(=N\NC(=S)N1CCOCC1)c1ccccc1N
MCF7
  IC50: > 64 µM
MGC-803 [1]
  IC50: > 64 µM
SMMC-7721
  IC50: > 64 µM

## C/C(=N\NC(=S)N1CCN(C(=O)OC(C)(C)C)CC1)c1cc(Cl)ccc1O
MCF7
  IC50: > 64 µM
MGC-803 [1]
  IC50: 58.4 µM
SMMC-7721
  IC50: > 64 µM
